Compound activity from PubChem.
A selection: hits, their analogues and other compounds. The true share with any hit is near 1.2%.
LANA-H2B inh = blocks KSHV LANA binding to histone H2A/H2B. AID 2629. hit rate 0.6% among 320,000. Q9QR71. cell-free LANA-H2A/H2B peptide, fluorescence polarization. inhibition, % (test concentration not listed); in the data active = inhibition mostly above about 10%, no sharp cut-off; inactive = mostly below about 6.7%
Target sequence (Q9QR71 whole entry, looked up): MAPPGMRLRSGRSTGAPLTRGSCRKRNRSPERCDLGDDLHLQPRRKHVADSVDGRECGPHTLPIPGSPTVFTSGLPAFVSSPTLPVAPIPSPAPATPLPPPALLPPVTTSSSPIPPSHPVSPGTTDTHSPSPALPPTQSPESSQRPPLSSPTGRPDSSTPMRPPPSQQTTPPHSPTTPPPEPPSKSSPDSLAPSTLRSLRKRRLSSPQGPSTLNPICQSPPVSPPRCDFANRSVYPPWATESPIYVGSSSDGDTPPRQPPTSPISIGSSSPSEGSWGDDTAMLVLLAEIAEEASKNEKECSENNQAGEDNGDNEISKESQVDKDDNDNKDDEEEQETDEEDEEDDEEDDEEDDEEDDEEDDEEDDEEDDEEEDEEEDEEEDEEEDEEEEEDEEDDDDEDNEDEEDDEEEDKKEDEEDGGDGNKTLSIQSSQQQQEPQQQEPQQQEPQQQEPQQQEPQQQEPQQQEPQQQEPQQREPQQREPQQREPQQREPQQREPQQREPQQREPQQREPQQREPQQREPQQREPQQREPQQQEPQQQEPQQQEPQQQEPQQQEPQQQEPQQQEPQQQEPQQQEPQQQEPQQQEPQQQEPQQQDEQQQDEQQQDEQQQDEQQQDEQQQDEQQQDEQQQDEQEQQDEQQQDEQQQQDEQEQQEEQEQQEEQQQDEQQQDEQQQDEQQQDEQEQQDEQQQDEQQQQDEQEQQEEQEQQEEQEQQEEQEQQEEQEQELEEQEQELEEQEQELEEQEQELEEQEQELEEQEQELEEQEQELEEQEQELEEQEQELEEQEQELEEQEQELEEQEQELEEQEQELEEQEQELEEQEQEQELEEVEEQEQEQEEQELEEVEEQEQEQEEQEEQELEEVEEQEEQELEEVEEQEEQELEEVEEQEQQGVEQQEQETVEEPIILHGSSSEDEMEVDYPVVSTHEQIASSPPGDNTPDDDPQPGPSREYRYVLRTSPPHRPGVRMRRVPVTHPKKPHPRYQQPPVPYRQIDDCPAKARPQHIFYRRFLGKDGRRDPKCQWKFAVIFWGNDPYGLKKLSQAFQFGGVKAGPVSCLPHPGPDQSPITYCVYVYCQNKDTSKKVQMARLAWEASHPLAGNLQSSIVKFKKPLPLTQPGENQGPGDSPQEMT
ARFGAP1 inh = inhibits rat ARF GTPase activating protein 1 | Q62848 | Arfgap1-stimulated ARF1 GTP hydrolysis, GDP FP detection | inhibition, % at 16.5 µM | hit rate 0.26% among 360,000 | AID 651572;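 active = inhibition above a per-plate limit, mean inhibition of low control wells plus 3 SD, cut at about 25% in these data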;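 also: 0% = DMSO wells with enzyme and 100% = wells lacking Arfgap1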
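Assay system: Rat Arfgap1 GAP domain (His6, aa 1-136), purified enzyme | Buffer or medium: HEPES 25 mM pH 7.5, NaCl 150 mM, MgCl2, DTT | Schedule: GTP hydrolysis reaction 2 h at 25 °C | Signal: FP of antibody-bound GDP Alexa 633 tracer, ex 620/em 688 nm | Measure: Percent inhibition of Arfgap1-stimulated GTP hydrolysis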
proCasp3 act = procaspase-3 (human) activation | recombinant procaspase-3 D3A, Ac-DEVD-pNA absorbance 405 nm | hit rate 0.11% among 330,000 | activation, % at 8.5 µM | AID 463141;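 active = activation above the mean of all tested compounds plus 3 SD, cut at about 21% in these data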;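 also: 0% = DMSO alone and 100% = DMSO wells spiked with extra 5 µM PC-3 D3A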
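Compound: 8.5 µM single point, 0.8% DMSO / Material: Autoprocessing-dead procaspase-3 D3A mutant enzyme / Timing: 1 h preincubation plus 2 h reaction at 25 °C / Medium: Zinc-free HEPES/NaCl buffer with 0.01% Triton X-100 at pH 7.4 / Technique: 405 nm absorbance of p-nitroaniline, reads at 0 and 120 min / Repeats: one well per compound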
CR mimetic SO = yeast age-related superoxide inhibition as caloric restriction mimetic; superoxide response (% of plate mean), % at 10 µM; hit rate 0.18% among 330,000; S. cerevisiae aged cells, superoxide DHE fluorescence; active compounds read low;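 active = superoxide response under a set limit, about three screen SD below normal, cut at about 65% in these data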;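 also: yeast aged for seven days with compound at 30 °C before DHE staining; 100% = average MFI of all compound-treated wells on the plate with controls excluded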
proCasp7 act = activates human procaspase-7, counter-screen for procaspase-3 activators | activation, % at 8.5 µM | hit rate 0.093% among 330,000 | P55210 | recombinant procaspase-7, Ac-DEVD-pNA absorbance 405 nm; D23A/D198A/D206A triple mutant, cannot self-cleave; scale: DMSO 0, 5 µM enzyme 100 | AID 463210;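 active = percent activation above the screen-wide mean plus 3 SD, cut at about 25% in these data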
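Assay system: Uncleavable procaspase-7 mutant enzyme | Input: 2 µM procaspase-7 mutant as dispensed | Timing: 1 h compound preincubation, 2 h substrate cleavage, 25 °C | Repeats: One well per compound | Control set: DMSO wells as 0%, DMSO with 5 µM added PC-7 as 100% | Technique: Epi-absorbance of released pNA at 405 nm, two timepoints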
ASAP1 inh = blocks human ASAP1-stimulated Arf1 GTP hydrolysis | Q9ULH1 | GDP FP detection | inhibition, % at 16.5 µM | hit rate 0.19% among 360,000; in the data active = inhibition above about 25%;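 also: 0% = vehicle with enzyme and substrate and 100% = no enzyme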
Numbers without * were called inactive; · = not tested or not shown; + = active, no number.

SMILES | LANA-H2B inh | ARFGAP1 inh | proCasp3 act | CR mimetic SO | proCasp7 act | ASAP1 inh
COc1cc(CNc2ccc(C)c(C)c2)cc(OC)c1OC | 5.5* | · | 2 | 101 | 7 | ·
Nc1cc([N+](=O)[O-])ccc1Nc1ccc(O)cc1 | 0 | 12 | -1 | 63* | -15 | -13
Cc1cc2nc(C)c(Cl)c(=O)n2[nH]1 | 3 | -3 | 2 | 104 | -1 | -11
O=C(c1ccco1)N1CCN(c2cc(=O)n(-c3ccc(Cl)cc3)c(=O)[nH]2)CC1 | 19* | 1 | 11 | 98 | 8 | -1
Cc1[nH]c(=S)[nH]c(=O)c1CCCO | 18* | -9 | -11 | 88 | -6 | 0
Cc1cc(=O)oc2c1c(C)nn2-c1cccc(Cl)c1 | -4 | 0 | 2 | 103 | 6 | -2
O=C(NC1CCCCC1)NC1(C(=O)N2CCN3CCCC3C2)CCCCC1 (stereo not drawn) | 29* | 5 | 3 | 102 | 4 | 0
COc1ccccc1C1C(C(=O)c2sc(C)nc2C)=C(O)C(=O)N1CCN1CCOCC1 (stereo not drawn) | 17* | 10 | 4 | 92 | -1 | 4
Cc1ccc(S(=O)(=O)CCC(=O)OCC(=O)NC(C)c2ccc(F)cc2)cc1 (stereo not drawn) | 4 | 8 | 0 | 94 | -8 | 5
COC(=O)C1=C(C)N(C)C(=NCc2ccc3c(c2)OCO3)NC1c1ccc(F)cc1 (stereo not drawn) | · | 11 | · | · | · | -5
CCC(C)c1ccc(OCCCCN2CCOCC2)cc1 (stereo not drawn) | -4 | 5 | -1 | 122 | -6 | -15
CN(C)c1ccc(C=c2c3ccccc3n3c2c2ccccc2[n+]3C)cc1 | · | 95* | · | · | · | 59*
CCOc1ccc(NC(=S)NC23CC4CC(CC(C4)C2)C3)cc1 | -2 | 2 | 4 | 101 | -2 | 5
Nc1c(Br)cc(Br)c(N2CCCC2=O)c1Br | 7 | -7 | -3 | 112 | 2 | -9
CCOC(=O)c1cnn(CCOC(=O)c2ccc(F)cc2)c1NC(=O)c1ccc(F)cc1 | 2 | 9 | -10 | 96 | -5 | 2
Cc1ccc(C(=O)COC(=O)c2ccc3c(c2)C(=O)N(c2cccc4ncccc24)C3=O)cc1 | -3 | -9 | 0 | 100 | 6 | -3
Cc1ccc(-n2nc3c(c2NC(=O)c2ccc(F)c(F)c2)CS(=O)(=O)C3)cc1 | 109* | 9 | 8 | 92 | -5 | 8
COc1cc(OC)cc(C(=O)Nc2nnc(SCC(=O)NCc3ccco3)s2)c1 | 39* | 11 | 1 | 97 | -5 | 7
Cc1ccc(C(=O)COC(=O)CSc2cccc3cccnc23)c(C)c1 | 17* | 13 | -9 | 96 | 6 | 7
CC(=O)c1ccc(NC(=O)N2C3CCC2CC(O)(c2cccnc2)C3)cc1 (stereo not drawn) | 124* | -1 | 4 | 99 | 15 | 4
NC(=O)C1CCN(C(=S)c2ccc(-c3ccc(Br)cc3)o2)CC1 | 14* | -3 | -18 | 119 | -31 | -14
Cn1c(=O)c(Nc2ccc(Cl)cc2)c2c3c(cccc31)C(=O)c1ccccc1-2 | 66* | -7 | -2 | 102 | -7 | -7
CN(CC(=O)Nc1ccc(Cl)c(Cl)c1)C(=O)c1cccc2cccnc12 | 70* | -3 | 5 | 79 | 4 | 7
Cn1cc(/C=N\NC(=O)c2cccs2)c2ccccc21 | 17* | 16 | 10 | 97 | 9 | 7
COc1cccc(C2C(C(=O)c3sc(C)nc3C)=C(O)C(=O)N2CCN2CCOCC2)c1OC (stereo not drawn) | -6 | 4 | -7 | 84 | -5 | 7
SMILES | LANA-H2B inh | ARFGAP1 inh | proCasp3 act | CR mimetic SO | proCasp7 act | ASAP1 inh
O=C(O)c1cccc(Cn2c(Cl)c(/C=N/NC(=O)c3ccccc3O)sc2=O)c1 | 15* | -1 | -5 | 105 | -5 | 0
C=COCCNC(=O)C(=O)NC(C)C | 17* | 6 | 1 | 98 | 5 | -1
CCOC(=O)c1cnc2c(OC)cccc2c1Nc1ccc2c(c1)OCCO2 | -2 | 3 | -6 | 57* | -3 | -1
CN(C)/C=C1\C=C2C(=O)c3ccccc3N2C1=O | 150* | -1 | -14 | 96 | -16 | 0
COc1cccc(-n2nnc3c(=O)n(Cc4ccc(C)cc4)cnc32)c1 | -4 | 11 | 3 | 105 | -3 | 6
Cc1cc(=O)[nH]c(N)n1 | 13* | -3 | 7 | 110 | 2 | 10
CCc1ccccc1NC(=O)CN1CCN(C(=O)CNC(=O)c2ccccc2F)CC1 | + | -9 | -2 | 107 | -9 | 16
CCN(C[C@H]1N[C@@](C)(C(=O)OC)[C@H]2C(=O)N(C)C(=O)[C@@H]12)C(=O)c1ccc(F)cc1 | · | 8 | 3 | 88 | 8 | 2
Nc1ncnc2c(C3OC(CO)C(O)C3O)c[nH]c12 (stereo not drawn) | · | 5 | · | · | · | -4
C/C(=N\N(Cc1ccccc1)c1ccccc1)c1cccnc1 | -1 | 1 | 2 | 94 | -1 | -7
Cc1ccccc1Nc1nc(N)nc(CN(C)c2ccccc2)n1 | 28* | -12 | 2 | 96 | 4 | -6
CCn1c2c(n(C(C)=O)c1=O)C[C@@H](c1ccccc1)[C@@H](C)[C@@H](C(=O)N1CCCC1)C2 | · | 5 | · | · | · | -3
COC(=O)c1cc2c(c3c4cc(F)ccc4n(S(=O)(=O)c4ccccc4)c13)C(=O)N(Cc1ccccc1)C2 | · | -4 | · | · | · | 3
Cc1ccc(OCC(=O)OCCN2C(=O)c3ccccc3C2=O)cc1C | 19* | 4 | 5 | 123 | -2 | -4
Nc1ccc2ccc(O)cc2c1 | · | 10 | · | · | · | 0
O=C(NC12CC3CC(CC(C3)C1)C2)C1CCCN1C(=O)Nc1ccccc1 (stereo not drawn) | 2 | 10 | 1 | 94 | -3 | 2
CC(C)C[C@@H](CNCC(=O)[C@H](Cc1c[nH]c2ccccc12)NC(=O)c1[nH]cnc1C(=O)N[C@@H](C)CN)NC(=O)c1nc[nH]c1C(=O)N[C@@H](Cc1ccccc1)C(=O)O | · | -3 | · | · | · | -6
O=S(=O)(NCc1ccccc1)c1ccc(Cl)cc1 | 1 | -6 | -6 | 102 | 4 | -3
O=C(Nc1nc(-c2cccs2)c(-c2ccccc2)s1)c1ccco1 | 6 | 34* | -5 | 109 | 2 | 15
